High-throughput results as filed in PubChem BioAssay.
Pyk2 oligo antag = antagonists of human Pyk2 oligomerization; Q14289; Q293 cells, Pyk2 FERM NanoBiT luminescence; active compounds read low; z-score (the deposit names both 25 µM and 10 µM); 99,000 tested, 0.83% active; AID 1347419;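 active = Z-score of -3 or lower, scaled per plate to the spread of control and sample wells; inactive = z-score above -3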;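 also: negative z-score means lost luminescence so less FERM oligomerization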
Target sequence (Q14289 whole entry, looked up): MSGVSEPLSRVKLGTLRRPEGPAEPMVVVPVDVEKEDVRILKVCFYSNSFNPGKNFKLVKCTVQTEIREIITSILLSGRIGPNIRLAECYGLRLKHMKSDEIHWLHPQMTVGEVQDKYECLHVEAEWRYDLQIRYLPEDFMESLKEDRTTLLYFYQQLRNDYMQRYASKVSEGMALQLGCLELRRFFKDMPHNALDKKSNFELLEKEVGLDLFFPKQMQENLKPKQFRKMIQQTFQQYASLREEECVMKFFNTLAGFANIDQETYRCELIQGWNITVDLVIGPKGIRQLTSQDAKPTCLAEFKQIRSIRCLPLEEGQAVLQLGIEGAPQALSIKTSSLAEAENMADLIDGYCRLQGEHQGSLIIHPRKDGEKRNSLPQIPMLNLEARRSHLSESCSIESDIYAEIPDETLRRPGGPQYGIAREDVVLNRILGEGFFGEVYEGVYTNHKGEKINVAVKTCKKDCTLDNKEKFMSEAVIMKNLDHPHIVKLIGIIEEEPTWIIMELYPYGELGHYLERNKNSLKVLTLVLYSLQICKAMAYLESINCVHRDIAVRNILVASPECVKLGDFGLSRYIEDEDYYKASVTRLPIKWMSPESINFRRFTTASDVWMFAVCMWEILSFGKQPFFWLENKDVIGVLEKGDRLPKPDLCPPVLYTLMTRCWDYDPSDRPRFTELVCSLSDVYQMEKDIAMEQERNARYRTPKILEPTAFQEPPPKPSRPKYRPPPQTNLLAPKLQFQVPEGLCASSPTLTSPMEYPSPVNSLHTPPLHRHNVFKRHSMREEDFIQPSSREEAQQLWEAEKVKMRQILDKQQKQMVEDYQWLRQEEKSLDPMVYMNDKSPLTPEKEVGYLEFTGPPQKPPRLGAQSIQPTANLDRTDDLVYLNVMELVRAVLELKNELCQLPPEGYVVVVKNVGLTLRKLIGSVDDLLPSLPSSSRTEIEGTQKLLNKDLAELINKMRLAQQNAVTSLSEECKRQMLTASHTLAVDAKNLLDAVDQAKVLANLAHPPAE
LYP act = increases human PTPN22 phosphatase activity; recombinant LYP, DiFMUP fluorescence; 0 = plate median, 100 = signal doubled; activation, % at 2 µM; 96,000 tested, 0.11% active; AID 697;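 active = activation at 2 µM above a set limit, the mean plus 5 SD, cut at about 37% in these data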
HIV Rev-RRE inh = inhibitors of HIV-1 Rev-RRE RNA interaction | Rev peptide-RRE RNA binding, FRET | inhibition, % at 8 µM | 97,000 tested, 0.79% active;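 active = inhibition above the screen-wide mean plus 3 SD, cut at about 35% in these data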
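Test system – labelled RRE RNA duplex and labelled Rev peptide · Signal – fluorescein-to-Cy5 FRET, 480 nm excitation · Evaluation – % inhibition of FRET ratio versus controls · Benchmarks – DMSO low control, neomycin B high control · Incubation – 5 min RNA-compound premix plus 15 min binding step, 25 °C · Medium – HEPES pH 7.5 salt buffer with EDTA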
PTPN22 inh 2 = blocks human PTPN22 phosphatase activity. Q9Y2R2. recombinant LYP catalytic domain, DiFMUP fluorescence. inhibition, % at 2 µM. 96,000 tested, 0.21% active;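 active = inhibition at 2 µM at or above a set limit, the screen mean plus 3 SD, cut at about 24% in these data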
Large screens that a line does not name were inactive; [ ] = dose if it differs, or a comment. Most compounds without a hit are left out; they make up all but 1.8% or so of the library.

CCOc1ccc(/C=N/NC(=O)COc2ccccc2-c2ccccc2)cc1	none
Clc1cccc(Cl)c1/C=N\Nc1nccs1	none
Cc1cc(C2C(C#N)=C(N)SC(N)=C2C#N)c(C)s1	HIV Rev-RRE inh 83.3[fluorescence artefact?]
O=C(NCc1ccco1)C(c1ccccc1)N(Cc1ccccc1)C(=O)Cn1nnc2ccccc21 (configuration not stated)	Pyk2 oligo antag -4.1
N#Cc1ccccc1OCC(=O)Nc1c(C(=O)C2CC2)oc2ccccc12	none
O=C1CC(=C2c3ccccc3-c3ccccc32)C(=O)N1CCCCN1CCN(c2ccccc2)CC1	PTPN22 inh 2 45
O=C(COc1ncnc2scc(-c3ccc(Cl)cc3)c12)NCc1ccco1	none
CCOC(=O)N1CCN(c2c(NCCCN3CCCCCC3)c(=O)c2=O)CC1	none (no result: Pyk2 oligo antag)
COc1ccc(NC(=O)Cn2cc(C(=O)c3ccco3)c3ccccc32)cc1	Pyk2 oligo antag -3.01
Cc1ccc(N(CC(=O)Nc2ccc3c(c2)OCCO3)S(=O)(=O)c2c(C)n[nH]c2C)cc1	Pyk2 oligo antag -3.49
Cc1ccc(-c2nc3ccccc3o2)cc1NC(=S)NC(=O)c1cccs1	none
COc1cccc2cc(C(=O)N3CCc4ccccc43)c(=O)oc12	Pyk2 oligo antag -3.04
O=C(Nc1nc(-c2ccccc2)cs1)C1CCCCN1S(=O)(=O)c1ccc(Cl)cc1 (configuration not stated)	none
O=C(Nc1ccc2c(c1)OCCO2)c1cc2sccc2n1Cc1ccccc1	Pyk2 oligo antag -3.77
Cc1cc([N+](=O)[O-])c2[nH]c(C(=O)N/N=C/c3ccccc3C(=O)O)c(-c3ccccc3)c2c1	Pyk2 oligo antag -3
Cc1ccc2nc(/C(C#N)=C\c3ccc([N+](=O)[O-])o3)[nH]c2c1	HIV Rev-RRE inh 64.4[fluorescence artefact?]
CC(C)(C)n1nnnc1C(c1cccnc1)N(Cc1ccccc1)Cc1cccs1 (configuration not stated)	Pyk2 oligo antag -3.6
O=S(=O)(c1ccc2c(c1)OCCO2)N1CCC(O)(c2ccc(Cl)cc2)CC1	Pyk2 oligo antag -3.2
Cc1ccc(S(=O)(=O)Oc2ccc3c(c2)O/C(=C\c2cccnc2)C3=O)cc1	Pyk2 oligo antag -3.01
Cc1ccc(CN(c2ccc(C(=O)N3CCCC3)cc2)S(C)(=O)=O)cc1	none
O=C(c1ccco1)N1CCN(c2nnc(-c3ccccc3)c3ccccc23)CC1	none
CCn1c2ccccc2c2cc(NC(=O)c3ccc(Br)o3)ccc21	HIV Rev-RRE inh 76
CCCCn1nc(NC(=O)c2cccs2)c2cc3cc(OC)ccc3nc21	Pyk2 oligo antag -3.02
Cc1ccc2nc(NC(=O)c3cccs3)sc2c1	none (no result: LYP act, HIV Rev-RRE inh, PTPN22 inh 2)
COc1ccc(-c2nnc(SCC(=O)NCc3ccco3)n2C)cc1	none
Cc1ccc(/C=C2/NC(=O)N(Cc3ccccc3)C2=O)s1	HIV Rev-RRE inh 49.6
Cc1ccc(/C=c2\sc3nc(-c4ccccc4Br)nn3c2=O)o1	none
Cc1ccc(S(=O)(=O)/C(C#N)=C/c2c(N3CC(C)OC(C)C3)nc3c(C)cccn3c2=O)cc1 (configuration not stated)	none
CC1(C)CC(=O)C=C(NNC(=O)c2ccccc2O)C1	HIV Rev-RRE inh 36.4
COc1ccc(C(C)=O)cc1CSc1nnc(-c2ccccc2O)n1-c1ccccc1	none
CN1CCN(C(c2ccc(F)cc2)c2nnnn2Cc2cccs2)CC1 (configuration not stated)	none (no result: LYP act, HIV Rev-RRE inh, PTPN22 inh 2)
Fc1cccc(-c2cc3nc4c(c(N5CCOCC5)n3n2)CCCC4)c1	Pyk2 oligo antag -3.2 (no result: LYP act, HIV Rev-RRE inh, PTPN22 inh 2)
CCOC(=O)c1c(-c2ccccc2)oc2cc(CN(C)C)c(O)c(CN(C)C)c12	HIV Rev-RRE inh 57.7
O=C(Nc1ccc2c(c1)OCCO2)c1cc2sccc2n1Cc1ccc(F)cc1	Pyk2 oligo antag -3.11
CCCn1nc(NC(=O)c2cccs2)c2cc3cc(OC)ccc3nc21	none
Clc1ccc(-c2cn3cccnc3n2)cc1Cl	HIV Rev-RRE inh 39
Cc1ccc(CN2C(=O)CCC2C(=O)NC(C)C)cc1 (configuration not stated)	none
CC(OC(=O)c1cc(=O)[nH]c2ccccc12)c1ccccc1 (configuration not stated)	Pyk2 oligo antag -4
O=C1CC(=O)N(Cc2ccco2)C(=S)N1	HIV Rev-RRE inh 76.8
CCCCN1C(=O)Cc2c1nc(N)c1c(N)nc(N(CCC)CCC)c(C#N)c21	Pyk2 oligo antag -3.64
CC1(C)CNC(=O)c2sc(N3CCOCC3)nc2C1	none
CCOc1ccc(C2=C/C(=C/c3cccnc3)C(=O)O2)cc1	HIV Rev-RRE inh 111[fluorescence artefact?]
Cn1c(C(=O)Nc2ccc3c(c2)OCCO3)cc2sccc21	none
CCN1CC=C2C(C#N)=C(N)C(C#N)(C#N)C(c3cc(Cl)ccc3Cl)C2C1 (configuration not stated)	HIV Rev-RRE inh 65.7
Nc1c(N2CCCC2)cc(Cl)c2nonc12	HIV Rev-RRE inh 40.5
N=c1c(C(=O)NCc2ccc(F)cc2)cc2c(=O)n3ccccc3nc2n1Cc1cccnc1	HIV Rev-RRE inh 36.9
CC1(C)CC(=O)C2=C(C1)OC(N)=C(C#N)C2Cc1ccccc1 (configuration not stated)	none
CC1(C)CC(=O)C=C(Nc2ccccc2O)C1	none
CC1=NOC(=O)/C1=C/c1ccc(N(C)C)cc1	HIV Rev-RRE inh 86.2 (no result: Pyk2 oligo antag)
COC(=O)c1ccccc1NC(=O)c1cnn2c(C(F)F)cc(C3CC3)nc12	Pyk2 oligo antag -3.62
CCOC(=O)C[n+]1c(C)ccc2c1CCC2	none
COc1ccccc1OCc1nnc(SCC(=O)NCc2ccco2)n1Cc1ccco1	PTPN22 inh 2 26
COc1ccccc1NC(=O)CSc1nnc(COc2ccc(Cl)cc2)n1Cc1ccco1	none
COc1ccc(C2CC(c3ccc(OC)cc3)n3nc(NC(=O)c4ccco4)nc3N2)cc1 (configuration not stated)	Pyk2 oligo antag -3.8
COc1ccccc1Oc1nc(-c2ccccc2)cc(C)c1S(C)(=O)=O	Pyk2 oligo antag -3.53
CNC(=O)Cn1nc(-c2ccc(C)c(S(=O)(=O)N(C)C)c2)c2ccccc2c1=O	none
COc1ccc(CNC(=O)CCc2c(C)nc3ncnn3c2C)cc1	none
CC12CCC(C(=O)NCc3ccc4c(c3)OCO4)(C(=O)C1=O)C2(C)C (configuration not stated)	none
Clc1ccc(C2=Nn3c(nnc3-c3cc(-c4ccccc4)n[nH]3)SC2)cc1	PTPN22 inh 2 27.5
COC(Cc1n[nH]c(=S)n1-c1ccc(Cl)cc1)OC	none
COc1ccc(-c2nc3c(c(=O)[nH]c(=O)n3Cc3ccccc3)n2C)cc1	none
C=CCn1c(CNc2ccc(C)cc2)nnc1SCC(=O)N/N=C/c1ccc(O)cc1	none
CCOc1ccc(-n2cc(C(=O)Nc3cccc(C)n3)c3cc(OC)c(OC)cc3c2=O)cc1	none
COc1ccc(C(c2nnnn2Cc2cccs2)N2CCN(c3ccc(F)cc3)CC2)cc1OC (configuration not stated)	Pyk2 oligo antag -3.3
CCCCC(CC)Cn1c2nc3ccccc3nc2c2c(=N)oc(C)nc21 (configuration not stated)	HIV Rev-RRE inh 37 (no result: Pyk2 oligo antag)
CC(=O)c1cc(NC(=O)c2ccc(Cl)cc2)c(=O)oc1/C=C/N(C)C	HIV Rev-RRE inh 129.5[fluorescence artefact?]
CC(C)(C)OC(=O)NC(CCCCNC=O)C(=O)O (configuration not stated)	none
O=C(O)/C=C1\NC(=O)c2ccccc21	none
COC(=O)c1ccc2c(c1)C(C)(C)C(/C=C/c1ccccc1O)=[N+]2C	HIV Rev-RRE inh 78.6[fluorescence artefact?]
c1ccc(C2=Nn3c(nnc3-c3n[nH]c4c3CCC4)SC2)cc1	none
